Bioassay records: PubChem BioAssay, The Scripps Research Institute Molecular Screening Center
An excerpt weighted towards active compounds, which were near 2.7% of everything screened.
ARFGAP1 inhibitor: inhibitors of rat ARFGAP1 GAP activity, primary screen, biochemical, fluorescence polarization, GDP tracer | inhibition, % at 16.5 µM | AID 651572, 2012 | actives 0.26% (n = 360,000) | Arfgap1-stimulated ARF1 GTP hydrolysis, GDP FP detection;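 active means inhibition above a per-plate limit, mean inhibition of low control wells plus 3 SD, cut at about 25% in these data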
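system = rat Arfgap1 catalytic domain, aa 1-136 | technique = FP, GDP Alexa 633 tracer displaced from anti-GDP antibody, 620/688 nm | compound = one concentration, 16.5 µM, DMSO 1.26% | medium = HEPES-based buffer, pH 7.5 | timing = compound-enzyme preincubation 20 min, reaction 120 min, detection 60 min, 25 °C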
pPAFAH inh: pPAFAH enzyme inhibitors, primary screen, biochemical, fluorescence polarization, human; Platelet-activating factor acetylhydrolase (Homo sapiens), Q13093; inhibition, % at 3.39 µM; AID 463082, 2010; recombinant pPAFAH, FP-rhodamine probe fluorescence polarization; actives 1.5% (n = 330,000);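 active means inhibition above the mean inhibition across the screen plus 3 SD, cut at about 25% in these data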;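 further: inhibitors block binding of the rhodamine activity-based probe so polarization drops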
Target sequence (Q13093 whole entry, looked up): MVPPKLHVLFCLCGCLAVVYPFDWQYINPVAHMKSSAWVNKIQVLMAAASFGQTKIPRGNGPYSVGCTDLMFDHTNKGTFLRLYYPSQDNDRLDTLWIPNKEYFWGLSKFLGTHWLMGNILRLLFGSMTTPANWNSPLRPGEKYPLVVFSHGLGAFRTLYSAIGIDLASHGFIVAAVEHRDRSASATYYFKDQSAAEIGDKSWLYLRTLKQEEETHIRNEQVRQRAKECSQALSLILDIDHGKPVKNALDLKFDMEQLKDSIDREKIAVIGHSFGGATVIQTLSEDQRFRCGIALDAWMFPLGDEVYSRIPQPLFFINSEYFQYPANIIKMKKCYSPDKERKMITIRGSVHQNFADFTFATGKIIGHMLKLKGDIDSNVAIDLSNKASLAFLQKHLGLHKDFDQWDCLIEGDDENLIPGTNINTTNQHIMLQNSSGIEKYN
PAFAH2 inh: PAFAH2 enzyme inhibitors, primary screen, biochemical, fluorescence polarization, human; recombinant PAFAH2, FP-rhodamine activity probe; Platelet-activating factor acetylhydrolase 2, cytoplasmic (Homo sapiens), Q99487; inhibition, % at 3.39 µM; actives 0.99% (n = 340,000);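 active means inhibition above the mean over all tested compounds plus 3 SD, cut at about 30% in these data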;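 further: inhibitors block probe labeling of enzyme so polarization drops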
PAFAH1B2 inh: PAFAH1B2 enzyme inhibitors, primary screen, biochemical, fluorescence polarization, human; AID 492953, 2010; Platelet-activating factor acetylhydrolase IB subunit alpha2 (Homo sapiens), P68402; inhibition, % at 3.39 µM; actives 1.2% (n = 340,000); recombinant PAFAH1B2, FP-rhodamine activity probe;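 active means inhibition above the mean of all tested compounds plus 3 SD, cut at about 24% in these data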
PAFAH1B3 inh: PAFAH1B3 enzyme inhibitors, primary screen, biochemical, fluorescence polarization, human | actives 0.28% (n = 340,000) | AID 492972, 2010 | recombinant PAFAH1B3, FP-rhodamine probe | Platelet-activating factor acetylhydrolase IB subunit alpha1 (Homo sapiens), Q15102 | inhibition, % at 3.39 µM;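 active means inhibition above the screen-wide average of all tested compounds plus 3 SD, cut at about 25% in these data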
Target sequence (Q15102 whole entry, looked up): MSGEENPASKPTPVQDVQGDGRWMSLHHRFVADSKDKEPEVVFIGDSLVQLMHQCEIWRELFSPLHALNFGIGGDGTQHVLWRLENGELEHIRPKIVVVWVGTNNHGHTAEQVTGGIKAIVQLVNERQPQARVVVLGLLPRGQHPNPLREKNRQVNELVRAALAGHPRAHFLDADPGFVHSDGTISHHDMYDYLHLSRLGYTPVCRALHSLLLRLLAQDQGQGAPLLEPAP
ASAP1 inh: inhibitors of human ASAP1 ArfGAP activity, primary screen, biochemical, fluorescence polarization; inhibition, % at 16.5 µM; ASAP1-stimulated ARF1 GTP hydrolysis, GDP FP detection; actives 0.19% (n = 360,000); in the data active means inhibition above about 25%
PAFAH2 FP conf: PAFAH2 enzyme inhibitors, confirmation, biochemical, fluorescence polarization, human; recombinant PAFAH2, FP-rhodamine activity probe; shares compounds with PAFAH2 inh; inhibition, % at 3.39 µM; actives 65% (n = 2,300);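 active means mean inhibition over three repeats above a set limit taken from the earlier primary screen, cut at about 30% in these data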;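 further: inhibitor blocks binding of rhodamine activity probe so polarization falls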
Each line names hits and unclear results; the compound was inactive in the other large screens (follow-up assays come after a bar, where shown).

C[C@H](O)[C@@H]1C(=O)N2CCc3c([nH]c4cccc(-c5ccccc5)c34)[C@@H]2C[C@@H]1N(C)C(=O)Nc1ccccc1	none (no result: pPAFAH inh, PAFAH2 inh, PAFAH1B2 inh, PAFAH1B3 inh)
CCN(c1ccc(NC(=O)COC(=O)c2ccc(C)s2)cc1)C(C)C	PAFAH2 inh 46 | PAFAH2 FP conf 40
COc1cccc(NC(=O)COC(=O)c2ccc3c(c2)OCO3)c1	PAFAH2 inh 83.4 (no result: pPAFAH inh) | PAFAH2 FP conf 73.0
O=C(CSc1nc2ccccc2c(=O)n1-c1ccccc1)NCC1CCCO1 (stereo not drawn)	none
CCCC(C)NC(=O)COC(=O)c1cccc(NS(C)(=O)=O)c1 (stereo not drawn)	PAFAH2 inh 37 | PAFAH2 FP conf inactive
Cc1ccc(NC(=O)COC(=O)C2C3CC4OC(=O)C2C4C3)cc1 (stereo not drawn)	PAFAH2 inh 55 | PAFAH2 FP conf 55
CC(C)N(C(=O)COC(=O)[C@H](C)NC(N)=O)c1ccccc1	none
CCOC(=O)C1=C(CCc2ccccc2)NC(=O)NC1c1cccc([N+](=O)[O-])c1 (stereo not drawn)	none
O=C(C1=C(O)C(=O)N(CCCn2ccnc2)C1c1cccc(Br)c1)c1ccco1 (stereo not drawn)	none
CC1CCCC(NC(=O)COC(=O)c2ccc3ncsc3c2)C1C (stereo not drawn)	PAFAH2 inh 85 | PAFAH2 FP conf 76
Cc1nn(C)c(Cl)c1/C=N/OC(=O)c1ccc(F)cc1	none
COc1cccc(/C=C/C(=O)OCC(=O)Nc2ccc(Cl)c(S(=O)(=O)N(C)C)c2)c1OC	PAFAH2 inh 81.8 | PAFAH2 FP conf 73.0
CCN(c1ccccc1)S(=O)(=O)c1ccc(OC)c(NC(=O)Cc2ccccc2OC)c1	PAFAH2 inh 30 | PAFAH2 FP conf inactive
COC(=O)c1ccc2nc(-c3cccc(Br)c3)c(Cc3cccc(Cl)c3)n2c1	none (no result: pPAFAH inh, PAFAH2 inh, PAFAH1B2 inh, PAFAH1B3 inh)
O=C(CCCNC(=O)/C(=C/c1ccc(Br)cc1)NC(=O)c1ccccc1)OCc1ccccc1	none
COc1cccc(NC(=O)COC(=O)C2CC3CCCC(C2)C3=O)c1 (stereo not drawn)	PAFAH2 inh 58 | PAFAH2 FP conf 54
CCN(CC)C(=O)Oc1ccc2oc(=O)cc(-c3cc4cccc(OC)c4o3)c2c1	none
COc1ccc(C(=O)OCC(=O)Nc2c(C)cccc2C)cc1	PAFAH2 inh 67.4 | PAFAH2 FP conf 60.1
CCN1CCN(CCCNC(=O)c2ccc(NC(=O)C3=C(C)OCCS3)cc2)CC1	none
Cc1onc(-c2c(F)cccc2Cl)c1C(=O)N=C(N)N1CCCC1	none
CCN(c1ccccc1)S(=O)(=O)c1cc(NC(=O)COC(=O)C2CC2)ccc1Cl	PAFAH2 inh 69 | PAFAH2 FP conf 59
O=C1NN(c2ccccc2)C(=O)/C1=C/c1ccc(-c2ccc(C(=O)O)cc2)o1	PAFAH2 inh 31 | PAFAH2 FP conf inactive
O=C(NC(=S)NNC(=O)c1ccccc1O)c1ccco1	PAFAH2 inh 52.9 | PAFAH2 FP conf 42.2
O=C(COC(=O)c1ccc(O)cc1)NCCCc1ccccc1	PAFAH2 inh 31.9 (no result: pPAFAH inh) | PAFAH2 FP conf inactive
CCc1nc2ccc(C(=O)Nc3ccc(NC(C)=O)cc3)cc2nc1CC	none
O=C(c1cc(-c2ccc(Cl)cc2Cl)on1)N1CCOCC1	PAFAH2 inh 37 | PAFAH2 FP conf inactive
COc1cc(/C=N/Nc2ccccc2[N+](=O)[O-])cc(OC)c1O	none
CN(C)S(=O)(=O)c1cc(NC(=O)COC(=O)c2ccc3c(c2)OCO3)ccc1Cl	PAFAH2 inh 56.6 | PAFAH2 FP conf 77.8
Cc1ccc(NC(=O)COC(=O)C2CC2)cc1Cl	PAFAH2 inh 79 | PAFAH2 FP conf 69
Cc1cccc(NS(=O)(=O)c2ccc3[nH]c(=O)cc(C(=O)O)c3c2)c1	none
O=C(COC(=O)C1CC1)Nc1ccc2c(c1)OCO2	PAFAH2 inh 67 | PAFAH2 FP conf 54
O=C(COC(=O)/C=C/c1ccc2c(c1)OCO2)Nc1ccccc1	PAFAH2 inh 78.7 | PAFAH2 FP conf 81.3
COc1ccccc1CC(=O)Nc1ccc([N+](=O)[O-])cc1O	PAFAH2 inh 34 | PAFAH2 FP conf inactive
COc1ccc(CCn2c(C)cc(C(=O)COC(=O)c3ccc(NC(=O)CC#N)cc3)c2C)cc1	none (no result: ARFGAP1 inhibitor, ASAP1 inh)
O=C(CSc1cccc[n+]1[O-])c1ccccc1Br	PAFAH2 inh 39.3 | PAFAH2 FP conf 38.7
O=C(NCc1ccccc1)[C@@H]1CCCN1C(=O)[C@H]1CCCN1C(=O)c1ccc(F)c(C(F)(F)F)c1	none (no result: pPAFAH inh, PAFAH2 inh, PAFAH1B2 inh, PAFAH1B3 inh)
Cc1nc(NC(=O)C(C)(C)C)sc1C(=O)Cn1cc(-c2ccc(C(C)(C)C)cc2)nn1	none (no result: pPAFAH inh, PAFAH2 inh, PAFAH1B2 inh, PAFAH1B3 inh)
CN(C)c1nc(Oc2ccc(C(=O)OCC(=O)Nc3ccccc3)cc2)nc(N(C)C)n1	PAFAH2 inh 89.9 | PAFAH2 FP conf 76.2
O=C(COC(=O)C1C2CC3OC(=O)C1C3C2)Nc1cccc(Cl)c1 (stereo not drawn)	PAFAH2 inh 77 | PAFAH2 FP conf 84
CSc1ccc(CN(C)C(=O)c2ccc(S(=O)(=O)Nc3c(C)n(C)n(-c4ccccc4)c3=O)cc2)cc1	none (no result: pPAFAH inh)
O=c1oc(-c2cc3ccccc3o2)nc2sc3c(c12)CCCC3	PAFAH2 inh 68.8 | PAFAH2 FP conf 67.9
CCCN1C(=O)c2n[nH]c(C)c2C1c1ccc(Br)cc1 (stereo not drawn)	none (no result: pPAFAH inh, PAFAH2 inh, PAFAH1B2 inh, PAFAH1B3 inh)
O=C(COC(=O)c1ccc(CSc2ccc(Cl)cc2)cc1)Nc1ccccc1	PAFAH2 inh 34.0 | PAFAH2 FP conf inactive
O=C(NCCc1ccc(Cl)cc1)c1ccc2c(=O)[nH]c3c(C(=O)NCC4CCCO4)sc(=S)n3c2c1 (stereo not drawn)	none (no result: pPAFAH inh, PAFAH2 inh, PAFAH1B2 inh, PAFAH1B3 inh)
O=C(COC(=O)c1ccc2c(c1)OCO2)Nc1ccccc1OC(F)F	PAFAH2 inh 47.4 | PAFAH2 FP conf 46.3
COc1ccccc1CC(=O)Nc1cc(Cl)ccc1O	PAFAH2 inh 83 | PAFAH2 FP conf 80
O=c1oc(/C=C/c2ccccc2)nc2sc3c(c12)CCC3	PAFAH2 inh 65.8 | PAFAH2 FP conf 60.1
CC(=O)Nc1ccc(-c2ccc3nnc(C)n3n2)cc1	none
CSc1ccc(Cl)c(C(=O)OCC(=O)NCC(C)C)c1	PAFAH2 inh 43 | PAFAH2 FP conf 30
